Values after ≈ are worked out from the molar mass of the structure shown.
Assays:
[1] = test system: Leishmania amazonensis; test: Antileishmanial activity against Leishmania mexicana amazonensis promastigotes by trypan blue exclusion method; format: functional, organism-based
Outline: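 L. mexicana amazonensis promastigotes cultured in liver infusion-tryptose medium with lactalbumin and 10% FCS at 26°C, unagitated. Cultures started at 2 × 10⁶ cells/ml and drug added at 0.5–1 × 10⁷ cells/ml. Density counted by electronic particle counter and hemocytometer. Viability by trypan blue exclusion. Triplicate growth experiments.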

[2] = test system: Leishmania amazonensis; test: Inhibition of sterol biosynthesis in Leishmania mexicana amazonensis promastigotes assessed as reduction in endogenous 5-dehydro episterol level at 3 uM after 96 hrs by gas-liquid chromatography; format: functional; set-up: scale not given: the % may be the effect or the level left
Outline: (§1)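 L. mexicana promastigotes exposed to compound for 96 h. Total lipids extracted and neutral sterols separated from polar lipids by silicic acid column chromatography. Sterols analysed by TLC and by quantitative capillary gas-liquid chromatography with mass spectrometry. Composition expressed as mass % of free sterols, compared with untreated control.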

[3] = test system: L6; test: Cytotoxicity against rat L6 cells after 72 hrs by resazurin assay; format: cell-based; details: L6, 72 h
Outline: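 L-6 cells seeded at 4 × 10⁴ cells/ml in RPMI 1640 with 10% FBS and 2 mM L-glutamine. After 24 h, medium replaced with serial drug dilution and incubated for 72 h at 37°C in 5% CO2. Resazurin added for 2–4 h, fluorescence read at ex 536/em 588 nm. IC50 from sigmoidal curve. Duplicate, with an independent repeat for actives.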

[4] = test system: Leishmania amazonensis; test: Inhibition of sterol biosynthesis in Leishmania mexicana amazonensis promastigotes assessed as reduction in exogenous cholesterol level at 3 uM after 96 hrs by gas-liquid chromatography; format: functional; set-up: scale not given: the % may be the effect or the level left; outline: as §1
[5] = biological target: T1, Farnesyltransferase, putative (Leishmania major, UniProt Q4Q5W4); test: Inhibition of Leishmania major recombinant squalene synthase expressed in Escherichia coli by liquid scintillation counter
T1 sequence (Q4Q5W4 whole entry): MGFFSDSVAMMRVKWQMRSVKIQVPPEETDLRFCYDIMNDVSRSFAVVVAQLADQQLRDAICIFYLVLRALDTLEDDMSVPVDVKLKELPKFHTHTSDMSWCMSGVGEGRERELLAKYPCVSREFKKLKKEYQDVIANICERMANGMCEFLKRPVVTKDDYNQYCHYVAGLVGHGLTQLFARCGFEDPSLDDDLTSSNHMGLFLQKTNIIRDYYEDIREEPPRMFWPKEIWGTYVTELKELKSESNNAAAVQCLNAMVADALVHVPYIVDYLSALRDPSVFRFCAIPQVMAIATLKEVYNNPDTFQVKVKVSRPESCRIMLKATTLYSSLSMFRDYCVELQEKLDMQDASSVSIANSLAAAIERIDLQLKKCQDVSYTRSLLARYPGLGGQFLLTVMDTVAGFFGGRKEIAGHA
Outline: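 Soluble E. coli extract expressing L. major SQS truncated by 16 N-terminal and 40 C-terminal residues. Buffer: 50 mM phosphate pH 7.4, 20 mM MgCl2, 5 mM CHAPS, 1% Tween 80, 10 mM DTT, BSA, 0.25 mM NADPH, and a glucose-6-phosphate/G6PDH regenerating system. Substrate 0.5 μM radiolabelled farnesyl pyrophosphate. Squalene band counted by scintillation. IC50 from hyperbolic plot of five concentrations in duplicate, usually run twice.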

[6] = test system: Leishmania amazonensis; test: Inhibition of sterol biosynthesis in Leishmania mexicana amazonensis promastigotes assessed as reduction in endogenous episterol level at 1 uM after 96 hrs by gas-liquid chromatography; format: functional; set-up: scale not given: the % may be the effect or the level left; outline: as §1
[7] = test system: Trypanosoma cruzi; test: Antitrypanosomal activity against trypomastigotes of Trypanosoma cruzi Tulahuen C2C4 containing lacZ gene in rat L6 cells after 4 days by chlorophenol red-beta-D-galactopyranoside/Nonidet assay; format: functional, organism-based; details: Tulahuen C2C4, L6, 96 h
Outline: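 L-6 rat myoblasts seeded at 2,000 cells/well in RPMI 1640 with 10% FBS and 2 mM L-glutamine. After 24 h, 5,000 T. cruzi Tulahuen C2C4 lacZ trypomastigotes added with serial drug dilution. Incubated at 37°C in 5% CO2 for 4 days. CPRG/Nonidet substrate added and colour read at 540 nm after 2–4 h. IC50 from sigmoidal curve. Duplicate determinations.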

[8] = test system: Leishmania donovani; test: Antileishmanial activity against Leishmania donovani MHOM/ET/67/L82 axenic amastigotes after 72 hrs by resazurin assay; format: functional, organism-based; details: MHOM/ET/67/L82, 72 h
Outline: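 L. donovani MHOM/ET/67/L82 amastigotes grown axenically at 37°C in synthetic minimal medium at pH 5.4 with 10% heat-inactivated FBS under 5% CO2. 1 × 10⁵ amastigotes per well with seven threefold dilutions, 30 to 0.041 μg/ml. After 72 h, resazurin added for 2–4 h more. Fluorescence read at ex 536/em 588 nm. IC50 taken from sigmoidal curve. Run in duplicate, with an independent repeat for actives.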

[9] = test system: Leishmania amazonensis; test: Inhibition of sterol biosynthesis in Leishmania mexicana amazonensis promastigotes assessed as reduction in exogenous cholesterol level at 1 uM after 96 hrs by gas-liquid chromatography; format: functional; set-up: scale not given: the % may be the effect or the level left; outline: as §1
[10] = test system: Trypanosoma brucei rhodesiense; test: Trypanocidal activity against Trypanosoma brucei rhodesiense STIB 900 bloodstream form after 72 hrs by resazurin assay; format: functional, organism-based; details: STIB 900, 72 h
Outline: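 T. b. rhodesiense STIB 900 bloodstream forms in MEM with 2-mercaptoethanol and 15% heat-inactivated horse serum, with serial drug dilutions. Incubated 72 h at 37°C in 5% CO2. Resazurin added for 2–4 h more, fluorescence read at ex 536/em 588 nm. IC50 from sigmoidal curve. Duplicate, with an independent repeat for actives.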

[11] = test system: Leishmania amazonensis; test: Inhibition of sterol biosynthesis in Leishmania mexicana amazonensis promastigotes assessed as reduction in endogenous episterol level at 3 uM after 96 hrs by gas-liquid chromatography; format: functional; set-up: scale not given: the % may be the effect or the level left; outline: as §1
[12] = test system: Plasmodium falciparum; test: Antiplasmodial activity after 48 hrs against chloroquine and pyrimethamine-resistant Plasmodium falciparum K1 in human erythrocytes by [3H]hypoxanthine uptake; format: functional, organism-based
Outline: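 P. falciparum K1 in human red cells in RPMI 1640 with 5% Albumax, exposed to serial drug dilutions. Incubated 48 h at 37°C under reduced oxygen, then 0.5 μCi [³H]hypoxanthine per well for 24 h more. Cells harvested onto glass-fibre filters and counted by scintillation. Result expressed as % of untreated control, with IC50 from sigmoidal curve. Duplicate, plus an independent repeat for actives.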

[13] = test system: Leishmania amazonensis; test: Inhibition of sterol biosynthesis in Leishmania mexicana amazonensis promastigotes assessed as reduction in endogenous 5-dehydro episterol level at 1 uM after 96 hrs by gas-liquid chromatography; format: functional; set-up: scale not given: the % may be the effect or the level left; outline: as §1
[14] = test system: Leishmania amazonensis; test: Inhibition of sterol biosynthesis in Leishmania mexicana amazonensis promastigotes assessed as reduction in endogenous episterol level at 10 uM after 96 hrs by gas-liquid chromatography; format: functional; set-up: scale not given: the % may be the effect or the level left; outline: as §1
[15] = test system: Leishmania amazonensis; test: Inhibition of sterol biosynthesis in Leishmania mexicana amazonensis promastigotes assessed as reduction in endogenous cholesta-7,24-dien-3beta-ol level at 10 uM after 96 hrs by gas-liquid chromatography; format: functional; set-up: scale not given: the % may be the effect or the level left; outline: as §1
[16] = test system: Leishmania amazonensis; test: Inhibition of sterol biosynthesis in Leishmania mexicana amazonensis promastigotes assessed as reduction in endogenous 5-dehydro episterol level at 10 uM after 96 hrs by gas-liquid chromatography; format: functional; set-up: scale not given: the % may be the effect or the level left; outline: as §1
[17] = test system: Leishmania amazonensis; test: Inhibition of sterol biosynthesis in Leishmania mexicana amazonensis promastigotes assessed as reduction in exogenous cholesterol level at 10 uM after 96 hrs by gas-liquid chromatography; format: functional; set-up: scale not given: the % may be the effect or the level left; outline: as §1
[18] = test system: Leishmania amazonensis; test: Inhibition of sterol biosynthesis in Leishmania mexicana amazonensis promastigotes assessed as reduction in endogenous cholesta-5,7,24-trien-3beta-ol level at 10 uM after 96 hrs by gas-liquid chromatography; format: functional; set-up: scale not given: the % may be the effect or the level left; outline: as §1

Structure (SMILES) | MIC [1] [µM] | Activity [2] [%] | IC50 [3] [µM] | Activity [4] [%] | IC50 [5] [µM] | Activity [6] [%] | IC50 [7] [µM] | IC50 [8] [µM] | Activity [9] [%] | IC50 [10] [µM] | Activity [11] [%] | IC50 [12] [µM] | Activity [13] [%] | Activity [14] [%] | Activity [15] [%] | Activity [16] [%] | Activity [17] [%] | Activity [18] [%] | IC50 [1] [µM]
CCOC(=O)c1ccc(C2=CN3CCC2CC3)cc1 | 1 (≈ 0.257 µg/mL) | 13.4 | 265 | 73.4 | 0.18 | 11.5 | 16 | 1 | 52.2 | 35.1 | 13.2 | 11.6 | 36.3 | – | – | – | – | – | –
C1=C(c2cc3ccccc3s2)C2CCN1CC2 | 10 (≈ 2.41 µg/mL) | 15.5 | 146 | 62.3 | > 1 | 24.5 | 64.2 | 1.2 | 47.9 | 5.6 | 22.2 | 12 | 28.6 | – | – | – | – | – | –
OC[C@@H]1CC2CCN1C[C@@H]2C#Cc1ccccc1 (stereo not given in full) | > 10 | – | 74.5 | – | > 1 | – | 8.2 | > 124 | – | 12.8 | – | 3.3 | – | 13.2 | 3.9 | 63 | 17.9 | 2 | –
CCOC(=O)c1ccc(C#CC2(O)CN3CCC2CC3)cc1 (stereo not given) | 10 (≈ 2.99 µg/mL) | 54.6 | 171 | 35.9 | 4.25 | – | 5.6 | 28.7 | – | 3.3 | 9.5 | 4 | – | – | – | – | – | >99 | –
CCOC(=O)Cc1ccc(C#C[C@H]2CN3CCC2C[C@@H]3CO)cc1 (stereo not given in full) | > 10 | – | 156 | – | > 1 | – | 22.9 | 14.6 | – | 32.3 | – | 5.2 | – | 8.4 | 3.3 | 73.4 | 14.6 | 3.6 | –
OC[C@H]1CC2CCN1C[C@@H]2C#Cc1ccccc1 (stereo not given in full) | 10 (≈ 2.41 µg/mL) | – | 166 | – | > 1 | – | 25.6 | > 124 | – | 14.5 | – | 6.5 | – | 11.8 | 2.7 | 69.6 | 13.1 | 2.8 | –
CCOC(=O)Cc1ccc(C#C[C@H]2CN3CCC2C[C@H]3CO)cc1 (stereo not given in full) | – | – | 155 | – | > 1 | – | 50 | > 92 | – | 64.7 | – | 5 | – | 10.8 | 11.8 | 41.5 | 25.2 | 10.7 | > 10
